Laboratory results: ChEMBL document CHEMBL1155278, “3,4-Diaryl-isoxazoles and -imidazoles as potent dual inhibitors of p38alpha mitogen activated protein kinase and casein kinase 1delta” (J Med Chem, 2009)

Legend:
[1] = molecular target: T1, Casein kinase I isoform delta (Homo sapiens, UniProt P48730); assay: Inhibition of CK1delta assessed as residual activity at 0.1 uM by Cherenkov counting relative to control in presence of 20 uM ATP
Method in brief: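 CK1δ tested within a 76-protein-kinase panel with compound at 0.1 µM. ATP for each kinase was set near its Km for ATP. Read-out was residual activity as % of control assays without compound, given as mean ± SD, n = 3.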

[2] = molecular target: Glycogen synthase kinase-3 beta (Homo sapiens) (UniProt P49841); assay: Inhibition of GSK3-beta assessed as residual activity at 0.1 uM by Cherenkov counting relative to control in presence of 5 uM ATP
Glycogen synthase kinase-3 beta (Homo sapiens), sequence (P49841 whole entry, looked up): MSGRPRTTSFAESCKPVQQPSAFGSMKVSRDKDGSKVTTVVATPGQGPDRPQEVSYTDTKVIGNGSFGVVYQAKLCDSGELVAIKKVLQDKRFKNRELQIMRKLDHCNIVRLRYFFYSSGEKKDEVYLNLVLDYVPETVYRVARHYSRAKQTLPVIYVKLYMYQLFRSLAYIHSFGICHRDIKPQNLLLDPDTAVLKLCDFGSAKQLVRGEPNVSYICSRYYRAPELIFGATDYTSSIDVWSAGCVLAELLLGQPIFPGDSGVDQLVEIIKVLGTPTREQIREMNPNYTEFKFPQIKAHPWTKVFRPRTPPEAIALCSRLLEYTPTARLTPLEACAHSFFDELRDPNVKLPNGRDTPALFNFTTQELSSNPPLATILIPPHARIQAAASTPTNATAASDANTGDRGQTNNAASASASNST
Method in brief: (§1)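 Single-concentration screen at 0.1 µM across a panel of 76 protein kinases. Each kinase was run at an ATP concentration approximating its ATP Km. Results are % mean residual activity versus control assays without compound (n = 3 ± SD).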

[3] = Inhibition of CK2 assessed as residual activity at 0.1 uM by Cherenkov counting relative to control in presence of 5 uM ATP; method in brief: as §1
[4] = molecular target: Insulin receptor (Homo sapiens) (UniProt P06213); assay: Inhibition of histidine-tagged IR assessed as residual activity at 0.1 uM by Cherenkov counting relative to control in presence of 20 uM ATP
Insulin receptor (Homo sapiens), sequence (P06213 28-758 limits assumed): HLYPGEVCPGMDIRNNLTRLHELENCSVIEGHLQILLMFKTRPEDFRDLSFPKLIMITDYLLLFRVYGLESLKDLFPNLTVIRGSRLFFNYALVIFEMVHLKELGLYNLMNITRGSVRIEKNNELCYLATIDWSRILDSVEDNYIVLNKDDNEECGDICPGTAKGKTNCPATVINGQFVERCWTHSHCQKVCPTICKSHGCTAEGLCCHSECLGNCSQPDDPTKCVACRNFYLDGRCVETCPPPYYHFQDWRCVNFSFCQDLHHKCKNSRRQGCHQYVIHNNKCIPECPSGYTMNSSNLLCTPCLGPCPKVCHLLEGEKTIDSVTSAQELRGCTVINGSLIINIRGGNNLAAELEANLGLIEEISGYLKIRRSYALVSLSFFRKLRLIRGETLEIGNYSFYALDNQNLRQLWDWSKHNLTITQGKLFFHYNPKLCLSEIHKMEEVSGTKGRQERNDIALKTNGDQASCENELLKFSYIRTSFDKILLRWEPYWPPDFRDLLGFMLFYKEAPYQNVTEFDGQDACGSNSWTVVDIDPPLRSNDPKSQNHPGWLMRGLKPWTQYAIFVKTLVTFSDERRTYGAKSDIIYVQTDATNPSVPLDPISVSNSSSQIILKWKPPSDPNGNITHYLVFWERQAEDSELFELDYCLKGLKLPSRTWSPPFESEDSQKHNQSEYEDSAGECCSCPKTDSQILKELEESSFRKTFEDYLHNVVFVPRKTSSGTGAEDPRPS
Insulin receptor (Homo sapiens), sequence (P06213 763-1382 limits assumed): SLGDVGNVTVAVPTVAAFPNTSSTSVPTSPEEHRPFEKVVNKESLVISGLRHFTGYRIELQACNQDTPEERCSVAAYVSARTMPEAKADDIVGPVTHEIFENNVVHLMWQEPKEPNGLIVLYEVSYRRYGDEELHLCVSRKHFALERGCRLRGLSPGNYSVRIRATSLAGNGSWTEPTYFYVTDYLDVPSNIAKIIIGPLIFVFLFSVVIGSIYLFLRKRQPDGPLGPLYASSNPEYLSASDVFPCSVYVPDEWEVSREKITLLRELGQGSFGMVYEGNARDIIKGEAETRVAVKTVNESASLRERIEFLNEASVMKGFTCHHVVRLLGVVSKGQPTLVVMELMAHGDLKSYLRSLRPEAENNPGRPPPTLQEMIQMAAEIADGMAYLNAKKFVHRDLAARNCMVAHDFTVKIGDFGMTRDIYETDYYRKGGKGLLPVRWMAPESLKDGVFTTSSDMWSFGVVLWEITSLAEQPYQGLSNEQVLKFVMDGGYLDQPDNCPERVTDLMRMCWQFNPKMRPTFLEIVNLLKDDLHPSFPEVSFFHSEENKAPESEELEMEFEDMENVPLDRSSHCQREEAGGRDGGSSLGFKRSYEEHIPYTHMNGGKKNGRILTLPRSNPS
Method in brief: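 Single-concentration screen at 0.1 μM in a 76-kinase panel. ATP for each kinase was set near its Km for ATP. Residual activity is given as a percentage of control assays without compound, mean of n = 3 ± SD.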

[5] = molecular target: Mitogen-activated protein kinase 15 (Homo sapiens) (UniProt Q8TD08); assay: Inhibition of ERK8 assessed as residual activity at 0.1 uM by Cherenkov counting relative to control in presence of 5 uM ATP; method in brief: as §1
Mitogen-activated protein kinase 15 (Homo sapiens), sequence (Q8TD08 whole entry): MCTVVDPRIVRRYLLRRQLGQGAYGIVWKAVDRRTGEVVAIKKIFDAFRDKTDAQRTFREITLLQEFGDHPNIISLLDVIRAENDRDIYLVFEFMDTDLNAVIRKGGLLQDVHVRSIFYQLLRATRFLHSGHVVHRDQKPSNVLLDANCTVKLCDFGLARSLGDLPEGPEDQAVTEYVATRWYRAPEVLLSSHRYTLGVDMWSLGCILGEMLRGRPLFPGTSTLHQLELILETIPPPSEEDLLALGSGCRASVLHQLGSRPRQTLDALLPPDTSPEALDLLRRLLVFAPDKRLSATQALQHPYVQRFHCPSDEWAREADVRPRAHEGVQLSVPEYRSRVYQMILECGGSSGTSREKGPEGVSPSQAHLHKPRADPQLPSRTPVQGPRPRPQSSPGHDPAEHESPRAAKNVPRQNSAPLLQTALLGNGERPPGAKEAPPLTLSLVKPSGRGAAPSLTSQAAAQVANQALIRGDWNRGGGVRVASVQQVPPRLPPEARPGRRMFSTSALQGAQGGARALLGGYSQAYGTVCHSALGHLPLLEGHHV

[6] = molecular target: T2, Eukaryotic elongation factor 2 kinase (Homo sapiens) (UniProt O00418); assay: Inhibition of EF2K assessed as residual activity at 0.1 uM by Cherenkov counting relative to control in presence of 5 uM ATP; method in brief: as §1
T2 sequence (whole entry): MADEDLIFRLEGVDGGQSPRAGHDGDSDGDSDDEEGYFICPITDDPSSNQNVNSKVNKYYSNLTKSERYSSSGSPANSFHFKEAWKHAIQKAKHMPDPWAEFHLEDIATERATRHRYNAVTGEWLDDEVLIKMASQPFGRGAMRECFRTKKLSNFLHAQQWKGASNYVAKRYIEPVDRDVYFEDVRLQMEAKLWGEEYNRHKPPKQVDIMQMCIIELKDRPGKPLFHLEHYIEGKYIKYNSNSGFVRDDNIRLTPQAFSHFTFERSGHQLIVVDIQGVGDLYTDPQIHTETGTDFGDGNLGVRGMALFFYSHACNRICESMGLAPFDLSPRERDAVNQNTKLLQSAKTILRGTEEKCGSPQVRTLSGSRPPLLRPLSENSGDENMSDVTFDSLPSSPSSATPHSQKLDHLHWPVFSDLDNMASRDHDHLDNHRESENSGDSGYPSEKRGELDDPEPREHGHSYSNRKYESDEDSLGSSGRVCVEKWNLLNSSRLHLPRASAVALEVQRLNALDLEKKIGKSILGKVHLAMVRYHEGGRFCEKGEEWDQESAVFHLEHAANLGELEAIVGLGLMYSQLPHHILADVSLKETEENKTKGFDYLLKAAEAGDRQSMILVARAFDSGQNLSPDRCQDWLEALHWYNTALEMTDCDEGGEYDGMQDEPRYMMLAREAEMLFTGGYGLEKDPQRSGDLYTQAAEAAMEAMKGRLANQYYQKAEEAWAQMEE

[7] = molecular target: Serine/threonine-protein kinase Nek6 (Homo sapiens) (UniProt Q9HC98); assay: Inhibition of NEK6 assessed as residual activity at 10 uM by Cherenkov counting relative to control in presence of 50 uM ATP
Serine/threonine-protein kinase Nek6 (Homo sapiens), sequence (Q9HC98 whole entry, canonical isoform): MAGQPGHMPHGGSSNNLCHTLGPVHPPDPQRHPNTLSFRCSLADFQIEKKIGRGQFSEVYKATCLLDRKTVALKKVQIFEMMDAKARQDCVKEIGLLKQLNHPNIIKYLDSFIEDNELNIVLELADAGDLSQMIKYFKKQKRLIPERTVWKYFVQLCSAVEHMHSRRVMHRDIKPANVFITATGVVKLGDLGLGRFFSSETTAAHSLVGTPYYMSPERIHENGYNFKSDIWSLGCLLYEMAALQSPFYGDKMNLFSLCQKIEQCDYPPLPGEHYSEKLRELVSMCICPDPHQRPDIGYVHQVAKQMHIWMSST

[8] = molecular target: T1, Casein kinase I isoform delta; assay: Inhibition of CK1delta assessed as residual activity at 10 uM by Cherenkov counting relative to control in presence of 20 uM ATP
Method in brief: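 CK1δ tested within a 78-protein-kinase panel with compound at 10 µM. Activity is expressed as a percentage of kinase activity relative to control assays run without compound.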

[9] = molecular target: T3, Dual specificity tyrosine-phosphorylation-regulated kinase 3 (Homo sapiens) (UniProt O43781); assay: Inhibition of DYRK3 assessed as residual activity at 10 uM by Cherenkov counting relative to control in presence of 5 uM ATP
T3 sequence (whole entry): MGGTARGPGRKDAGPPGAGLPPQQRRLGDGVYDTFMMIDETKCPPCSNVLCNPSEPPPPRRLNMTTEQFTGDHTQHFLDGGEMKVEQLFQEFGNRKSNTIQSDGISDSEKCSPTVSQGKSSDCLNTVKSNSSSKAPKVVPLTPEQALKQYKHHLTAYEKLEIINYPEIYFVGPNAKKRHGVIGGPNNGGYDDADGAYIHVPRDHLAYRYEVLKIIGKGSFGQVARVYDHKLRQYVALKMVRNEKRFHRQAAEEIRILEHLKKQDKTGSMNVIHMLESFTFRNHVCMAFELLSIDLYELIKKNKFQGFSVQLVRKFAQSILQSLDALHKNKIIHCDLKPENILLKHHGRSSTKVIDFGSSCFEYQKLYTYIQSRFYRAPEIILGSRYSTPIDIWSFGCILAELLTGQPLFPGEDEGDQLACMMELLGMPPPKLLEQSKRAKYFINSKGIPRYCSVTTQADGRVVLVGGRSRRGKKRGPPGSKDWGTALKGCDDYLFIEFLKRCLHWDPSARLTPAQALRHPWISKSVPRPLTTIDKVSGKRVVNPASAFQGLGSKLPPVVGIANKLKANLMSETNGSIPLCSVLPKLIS
Method in brief: (§2)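 Single-point profiling at 10 µM in a panel of 78 protein kinases. Kinase activity is expressed as a percentage relative to control assays without compound.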

[10] = molecular target: Calcium/calmodulin-dependent protein kinase kinase 1 (Homo sapiens) (UniProt Q8N5S9); assay: Inhibition of CAMKKalpha assessed as residual activity at 10 uM by Cherenkov counting relative to control; method in brief: as §2
Calcium/calmodulin-dependent protein kinase kinase 1 (Homo sapiens), sequence (Q8N5S9 whole entry, looked up): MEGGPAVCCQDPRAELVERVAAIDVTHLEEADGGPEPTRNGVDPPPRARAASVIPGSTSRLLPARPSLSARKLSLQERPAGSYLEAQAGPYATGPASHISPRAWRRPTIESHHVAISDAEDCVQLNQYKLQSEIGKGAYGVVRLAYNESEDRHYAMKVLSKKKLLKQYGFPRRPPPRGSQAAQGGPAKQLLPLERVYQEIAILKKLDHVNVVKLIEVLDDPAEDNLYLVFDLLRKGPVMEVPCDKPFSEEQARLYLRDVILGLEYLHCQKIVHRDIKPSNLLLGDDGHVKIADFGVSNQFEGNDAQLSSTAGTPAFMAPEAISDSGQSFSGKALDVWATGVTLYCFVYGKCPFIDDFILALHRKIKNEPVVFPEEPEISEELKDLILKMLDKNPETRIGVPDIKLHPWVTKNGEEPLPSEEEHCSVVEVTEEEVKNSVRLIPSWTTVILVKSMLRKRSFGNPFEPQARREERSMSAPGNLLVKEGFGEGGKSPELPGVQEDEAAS

[11] = molecular target: MAP kinase-activated protein kinase 2 (Homo sapiens) (UniProt P49137); assay: Inhibition of MAPKAPK2 assessed as residual activity at 10 uM by Cherenkov counting relative to control in presence of 20 uM ATP
MAP kinase-activated protein kinase 2 (Homo sapiens), sequence (P49137 whole entry, looked up): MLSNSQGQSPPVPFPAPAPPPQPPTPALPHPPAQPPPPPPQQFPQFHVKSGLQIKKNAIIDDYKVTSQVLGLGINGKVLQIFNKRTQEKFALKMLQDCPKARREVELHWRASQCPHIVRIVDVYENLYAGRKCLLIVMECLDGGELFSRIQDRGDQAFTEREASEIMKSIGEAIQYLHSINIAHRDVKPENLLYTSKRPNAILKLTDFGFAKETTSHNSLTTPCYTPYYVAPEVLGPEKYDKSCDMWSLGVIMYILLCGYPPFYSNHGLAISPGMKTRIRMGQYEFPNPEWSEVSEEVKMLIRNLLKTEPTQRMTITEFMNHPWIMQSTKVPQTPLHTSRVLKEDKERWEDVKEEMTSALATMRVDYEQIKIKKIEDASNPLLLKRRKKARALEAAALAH

T1 sequence (P48730 whole entry, looked up, canonical isoform): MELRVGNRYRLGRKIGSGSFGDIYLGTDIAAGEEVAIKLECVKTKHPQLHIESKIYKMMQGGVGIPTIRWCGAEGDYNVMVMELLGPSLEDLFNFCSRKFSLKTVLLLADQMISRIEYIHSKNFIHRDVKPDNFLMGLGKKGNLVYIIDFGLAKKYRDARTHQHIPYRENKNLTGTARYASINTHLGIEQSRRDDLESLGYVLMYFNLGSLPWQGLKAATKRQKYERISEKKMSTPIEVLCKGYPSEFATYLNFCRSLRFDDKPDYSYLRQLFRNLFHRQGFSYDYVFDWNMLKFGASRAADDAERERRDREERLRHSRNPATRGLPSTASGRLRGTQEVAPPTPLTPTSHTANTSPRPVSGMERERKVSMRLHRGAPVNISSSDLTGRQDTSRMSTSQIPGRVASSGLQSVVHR

SMILES	Activity [1]	Activity [2]	Activity [3]	Activity [4]	Activity [5]	Activity [6]	Activity [7]	Activity [8]	Activity [9]	Activity [10]	Activity [11]
COc1ccc(/C=C/C(=O)Nc2cc(-c3[nH]c(SC)nc3-c3ccc(F)cc3)ccn2)c(OC)c1	10%	81%	115%	94%	83%	100%	–	–	–	–	–
COc1ccc(/C=C/C(=O)Nc2cc(-c3[nH]c([S+](C)[O-])nc3-c3ccc(F)cc3)ccn2)c(OC)c1 (configuration not stated)	18%	101%	122%	94%	88%	102%	–	–	–	–	–
CC(C)c1onc(-c2ccc(F)cc2)c1-c1ccncc1	–	–	–	–	–	–	112%	6%	97%	91%	105%
CC(C)c1noc(-c2ccc(F)cc2)c1-c1ccncc1	–	–	–	–	–	–	108%	55%	101%	103%	100%
